Compound activity (PubChem)
TRPC4 potent: allosteric potentiators of mouse TRPC4 channel; B-score at 10 µM; 310,000 compounds, 0.42% hits; AID 2227; HEK293 TRPC4beta/mu-opioid, DAMGO EC20, Fluo-4 Ca2+ flux; hits give high values;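 active = B-score of calcium response area above 5 SD of library B-scores, with initial fluorescence ratio within 5 SD of library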
TRPC4 inh: inhibitors of mouse TRPC4 channel; HEK293 TRPC4beta/mu-opioid, DAMGO-evoked Fluo4 calcium flux; hits give low values; B-score at 10 µM; 300,000 compounds, 0.39% hits;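 active = B-score over 3 SD under the library average, no early fluorescence shift, positive overall ratio signal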
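System: stable TRPC4beta/mu-opioid receptor HEK293 cells; Dosing: single-point compound dosing; Measured by: Fluo4 Ca2+ flux fluorescence; Read-out basis: per-well B score of integrated baseline-normalized Fluo4 ratio.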
TRPC6 activator: mouse TRPC6 channel activation; Q61143; HEK293-TRPC6 membrane potential dye fluorescence; hits give high values; B-score at 10 µM; 310,000 compounds, 0.13% hits; AID 2550;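 active = B-score of the integrated fluorescence ratio above library mean plus 3 SD, and starting fluorescence ratio within library mean plus 5 SD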;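 note: higher score means more depolarization so channel activation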
Target sequence (Q61143 whole entry, looked up): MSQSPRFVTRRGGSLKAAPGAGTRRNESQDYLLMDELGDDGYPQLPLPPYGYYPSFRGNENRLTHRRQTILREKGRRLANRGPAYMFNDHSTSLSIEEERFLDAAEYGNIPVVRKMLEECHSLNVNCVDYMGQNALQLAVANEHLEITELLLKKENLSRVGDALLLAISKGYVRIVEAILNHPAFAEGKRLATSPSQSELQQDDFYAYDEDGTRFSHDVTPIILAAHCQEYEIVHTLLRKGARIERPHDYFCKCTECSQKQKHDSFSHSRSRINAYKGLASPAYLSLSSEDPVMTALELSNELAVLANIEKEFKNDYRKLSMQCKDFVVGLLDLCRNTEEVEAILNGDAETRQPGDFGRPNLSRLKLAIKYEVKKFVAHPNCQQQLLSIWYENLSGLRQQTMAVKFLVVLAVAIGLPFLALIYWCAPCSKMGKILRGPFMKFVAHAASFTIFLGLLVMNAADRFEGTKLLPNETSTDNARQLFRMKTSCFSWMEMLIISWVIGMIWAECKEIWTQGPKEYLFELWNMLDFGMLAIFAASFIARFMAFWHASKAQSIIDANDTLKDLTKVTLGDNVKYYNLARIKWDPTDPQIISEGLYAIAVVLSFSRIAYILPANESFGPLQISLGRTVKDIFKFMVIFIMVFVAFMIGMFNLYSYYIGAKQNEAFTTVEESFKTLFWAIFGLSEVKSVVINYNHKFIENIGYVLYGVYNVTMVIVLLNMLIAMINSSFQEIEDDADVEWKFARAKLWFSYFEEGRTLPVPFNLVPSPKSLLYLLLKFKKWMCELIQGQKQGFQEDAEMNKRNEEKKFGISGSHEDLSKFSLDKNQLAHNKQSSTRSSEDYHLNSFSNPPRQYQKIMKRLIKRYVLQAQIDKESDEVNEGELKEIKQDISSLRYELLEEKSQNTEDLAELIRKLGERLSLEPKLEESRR
TRPC6 inhibitor: mouse TRPC6 channel inhibition; HEK293-TRPC6, membrane potential dye, ACh-evoked depolarization; hits give low values; B-score at 10 µM; AID 2553; 310,000 compounds, 1.1% hits;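 active = B-score under library mean minus 3 SD, initial fluorescence not abnormally high, positive integrated signal ratio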;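 note: B-score derived from integrated fluorescence ratio over the kinetic read; more negative B-score means stronger inhibition of depolarization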
TRPC4 act: TRPC4 (mouse) channel activation | Q9QUQ5 | HEK293 TRPC4beta/mu-opioid, Fluo4 calcium fluorescence; hits give high values | B-score at 10 µM | 310,000 compounds, 0.49% hits | AID 2237;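 active = B-score above 5 SD of library B-scores, and initial fluorescence ratio not above library mean plus 5 SD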;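 note: positive B-score marks a calcium rise read as TRPC4 activation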
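System – HEK293 cells stably co-expressing mouse TRPC4beta and mu-opioid receptor · Signal – Fluo4 calcium-sensitive dye fluorescence, kinetic, 1 Hz baseline · Benchmarks – buffer (low) and maximal DAMGO (high) · Read-out – B score of integrated fluorescence ratio per well · Incubation – dye loading 45 min room temperature, 110 s kinetic read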
Of the large screens only hits and unclear results are named; the others gave an inactive call. In the library only some 2.3% were active in any assay of this set; here they are far more common.

CC1(C)Cc2nc3oc4c(=O)n(CC(=O)Nc5ccccc5)cnc4c3cc2CO1	TRPC4 inh -6
O=C(CC1C(=O)NCCN1Cc1ccccc1C(F)(F)F)NCCc1ccccn1 (stereo unspecified)	TRPC4 act 116
CN(Cc1ccccc1)C(=O)C1CCCN(Cc2cccc(Cl)c2)C1 (stereo unspecified)	TRPC4 inh -8
O=C1c2ccccc2C(=O)C2OC12 (stereo unspecified)	none
Cc1cccc2sc(N(CCN(C)C)C(=O)c3cc(Cl)sc3Cl)nc12	TRPC4 potent 12
CC(=O)[C@@H]1[C@@H]2C(=O)N(c3ccc(F)c(Cl)c3)C(=O)[C@@H]2C2c3ccccc3C=CN21 (stereo partly specified)	TRPC4 inh -7
Cc1sc(NC(=O)c2ccco2)c(C(c2ccc(F)cc2)N2CCN(C)CC2)c1C (stereo unspecified)	TRPC4 potent 34
Cc1ccc(-n2cc(CNC(C)c3cnn(C)c3)c(-c3ccc(F)cc3)n2)cc1 (stereo unspecified)	TRPC4 act 233
Cc1ccc2sc(NNC(=O)C3=COCCO3)nc2c1C	none
O=C(Nc1nc(N2C(=O)c3ccccc3C2=O)n(-c2ccccc2)n1)c1ccc(Cl)cc1	TRPC4 inh -6, TRPC4 act 47
O=C(Nc1ccc2nc3n(c(=O)c2c1)CCCCC3)C(=O)N1CCN(c2ccccc2F)CC1	none
COc1cc(CN(C)CC2CCCN(CCc3ccccc3F)C2)cc(Cl)c1OC (stereo unspecified)	TRPC4 inh -6
CN1CCN(c2ccc(NC(=O)COc3ccc4ccccc4c3)cc2)CC1	none
CCN(CC)CCCNC(=S)N1CCn2c(nc3ccccc32)C1	none
Cc1ccccc1Cn1cc(S(=O)(=O)c2ccc(C(C)C)cc2)c(=O)c2cc3c(cc21)OCO3	none
CN(C)c1ccc(/C=N/Nc2nncc3ccccc23)cc1	none
COc1ccc(N(C(=O)c2snc(C(N)=O)c2N)C(C(=O)NC2CCCC2)c2ccc(F)cc2)c(OC)c1 (stereo unspecified)	none
O=C1CCCC(=O)N1c1ccc(N2CCN(c3ccc([N+](=O)[O-])cc3)CC2)c([N+](=O)[O-])c1	TRPC4 potent 21
Cc1cc(Br)cc(C)c1OCCCCN(C)C	TRPC4 potent 35
COc1cc(NC(=O)CSc2ncnc3sc4c(c23)CCC(C)C4)c(C(=O)O)cc1OC (stereo unspecified)	TRPC4 inh -6
Cc1ccc(S(=O)(=O)N(CC(=O)N2CCOCC2)c2ccccc2F)cc1	none
O=C(O)C1C2CCC(C2)C1C(=O)N1CCCC1 (stereo unspecified)	none
CCN(CC)CCNC(=O)C(Oc1ccccc1)Oc1ccccc1	none
CCCCN(C)CCNC(=O)CCn1nc(-c2ccc(Cl)cc2)ccc1=O	TRPC4 potent 11, TRPC4 act 64
Cc1ccc(/C=C2\SC(=S)N(C(Cc3ccccc3)C(=O)O)C2=O)cc1 (stereo unspecified)	TRPC4 inh -8
CS(=O)(=O)Nc1nc2n(n1)C(c1ccccc1)CC(c1ccccc1)N2 (stereo unspecified)	TRPC4 inh -6
CCCC1NC(C(=O)O)Cc2c1[nH]c1ccccc21 (stereo unspecified)	TRPC4 inh -6
COc1cc(C(=O)N2CCN(C)C(C)C2)ccc1OC1CCN(C(C)=O)CC1 (stereo unspecified)	none
O=C(Cc1cccc(F)c1F)NC1CCCN(Cc2ccc(Cl)cc2)C1 (stereo unspecified)	TRPC4 act 106
CCOc1ccc(C(C(=O)NCC2CCCO2)N(Cc2cccnc2)C(=O)c2snc(C(N)=O)c2N)cc1 (stereo unspecified)	TRPC4 inh -6
CC1=C(C(=O)Nc2ccc(C(=O)NCCCN3CCCCC3)cc2)SCCO1	none
C=CCNC(=O)c1ccc2c(c1)S(=O)(=O)c1ccccc1C2=O	none
O=C(NC1CCN(C(=O)Nc2ccc(F)cc2)CC1)c1ccccc1F	none
CCOc1ccc(NC(=O)CSc2nnnn2C2CCCC2)cc1	none
CCCCCCCc1c(O)nc(SCCN(C)C)[nH]c1=O	TRPC4 potent 10, TRPC4 act 81
CCCc1cc(C(=O)Nc2cc(OC)c(Cl)cc2OC)no1	none
CCN(CC)CCCNC(=S)N1CCN(c2nc3ccccc3n2CC)CC1	TRPC4 potent 15
O=S(=O)(NCC1CCCO1)c1ccccc1F (stereo unspecified)	none
CC(C)NC(=S)N1CCN(C/C=C/c2ccccc2)CC1	TRPC4 inh -6
COc1ccc(N2C(=O)C3CCCN3C2c2ccc(C)o2)cc1Cl (stereo unspecified)	none
O=C(O)c1ccc(NC(=O)c2ccccc2NC(=O)c2ccccc2Br)cc1	none
COc1cc(C2N(c3cccc(Cl)c3)C(=O)C3CCCN32)cc(OC)c1OC (stereo unspecified)	TRPC4 potent 14
CCCSc1nc(N)nc(-c2cccs2)c1C#N	TRPC4 inh -6
CC(=O)[C@H]1[C@@H]2C(=O)N(c3cccc(Cl)c3)C(=O)[C@@H]2[C@H]2c3ccccc3C=CN21	none
CN(C)C(CNC(=O)c1cccc(S(=O)(=O)N(C)C)c1)c1ccccc1 (stereo unspecified)	TRPC4 act 109
CC(C)(C)C(=O)NC(=S)NNC(=O)C(c1ccccc1)c1ccccc1	TRPC4 act 304
COc1ccc(N2C(=O)C3CCCN3C2c2cc(OC)c(OC)c(OC)c2)cc1 (stereo unspecified)	none
Cc1ccc(CSCC(=O)N(C)CC(=O)Nc2ccc(Cl)c(Cl)c2)cc1	none
COc1ccc(F)cc1CSc1nnnn1-c1ccc(O)cc1	TRPC4 inh -5
CN(C)CCCN(C(=O)c1ccco1)c1nc2cc3c(cc2s1)OCO3	TRPC6 inhibitor -7.83
CCOC(=O)c1sc2nc(CSc3ccccc3)nc(NCCN(C)C)c2c1C	TRPC4 inh -5
Cc1ccc(-n2cc(CNCCc3cscn3)c(-c3ccc(F)cc3)n2)cc1	TRPC4 act 130
CCSc1nc2sc3c(c2c2nnc(SCC(=O)NCc4ccco4)n12)CCCC3	none
C(=N\c1nc2ccccc2[nH]1)/c1cccs1	TRPC4 act 54
CCCCN(CC)CCCNC(=O)Cn1nc(Cc2ccncc2)c2ccccc2c1=O	TRPC4 act 133
CCOC(CCNC(=O)c1cc2c(=O)[nH]c3ccccc3c2s1)OCC	none
CC1(c2ccccc2Cl)NC(=O)N(CC(=O)c2ccc3c(c2)OCO3)C1=O (stereo unspecified)	none
O=C(CNCc1ccccc1)Nc1ccc(Cl)cc1	none
Cc1noc(C)c1COc1ccc(C(=O)N2CCN(c3ccccn3)CC2)cc1	none
O=C(CCCSc1nc2ccccc2[nH]1)NCc1ccccc1Cl	TRPC4 inh -8
O=C(c1ccco1)N1CCN(C/C=C/c2ccccc2)CC1	TRPC4 inh -5
O=c1c(NCCc2ccc(Cl)cc2)c(-c2ccccc2)c1=O	TRPC4 potent 14
